# Data as given in PubChem BioAssay AID1381 (University of Pittsburgh Molecular Library Screening Center, 2008).
# Among all 220,000 compounds or so, about 1,000 (0.45%) were called active.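 Rule for the calls: active = plate z-score of nuclear minus cytoplasmic receptor signal below a set negative limit, without overly bright fluorescence or cell loss (cut at about -3.5 in these data, passing the limit was not always enough); inactive = the rest, inconclusive results apart.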 The list comes from a sample in which actives are over-represented; it also holds similar structures and randomly drawn compounds.
# Assay: inhibitors of GR-EGFP nuclear translocation, primary screen, dynein cargo transport inhibitor project, imaging, high-content, 3617.4 mouse cells (AID 1381)
# Details: stimulated with dexamethasone, 1 µM
# Outline: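 Buffer or medium: Induction medium lacking tetracycline, stripped serum | Also added: Dexamethasone agonist, 1.0 µM final, for 30 min | Timing: 48 h induction, 1 h compound, 30 min dex at 37 °C | Detection: Formaldehyde fixation, Hoechst nuclear stain, 10x automated fluorescence imaging | Measure: Nuclear versus cytoplasmic GR-EGFP signal, averaged per well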
# [1] = measured here: cell count per field, at 20 µM
# [2] = measured here: cytoplasmic GR-EGFP intensity, at 20 µM, stronger effect = higher value
# [3] = measured here: nuclear GR-EGFP intensity, at 20 µM, stronger effect = lower value
# [4] = measured here: cell count per field, at 50 µM
# [5] = measured here: cytoplasmic GR-EGFP intensity, at 50 µM, stronger effect = higher value
# [6] = measured here: nuclear GR-EGFP intensity, at 50 µM, stronger effect = lower value
Structure (SMILES),"z-score (at 20 µM, stronger effect = lower value)",z-score [1],z-score [2],z-score [3],"z-score (at 50 µM, stronger effect = lower value)",z-score [4],z-score [5],z-score [6]
CCOC(=O)C1=C(C)OC(N)=C(C#N)C1c1cncc(-c2ccc(F)cc2)c1 (stereo unspecified),-3.9 (active),-0.136,0.28,-1.42,,,,
COc1cc(CO)c(C2(CO)CCCC2)cc1OC,0.000321 (inactive),-0.54,-0.145,0.499,,,,
O=C(NCCCN1CCCCC1)c1ccc2c(c1)NC(=O)C(N1CCOCC1)S2 (stereo unspecified),0.104 (inactive),-0.224,-0.224,-0.851,,,,
O=C(CCl)Nc1cccc(CP(=O)(c2ccccc2)c2ccccc2)c1,-3.86 (active),0.102,0.338,-1.58,,,,
O=C(CC(NC(=O)c1ccccc1)c1ccccc1)Nc1ccc(F)c(F)c1 (stereo unspecified),-0.729 (inactive),0.477,-0.215,-0.567,,,,
CCC1(CC)NC(=O)N(CC(=O)OCC(=O)NC(=O)c2ccccc2)C1=O,-0.1 (inactive),1.43,-0.273,0.236,,,,
O=c1oc(/C=C/c2ccccc2)nc2ccccc12,1.7 (inactive),-1.1,-0.0815,0.729,,,,
Cc1cc(C)c2c3c(sc2n1)C(c1ccccc1)C(C#N)=C(N)O3 (stereo unspecified),,,,,-4.27 (active),2.33,1.49,-2.28
COc1cc2c(cc1O)C(SC)=NC(C)(C)C2,,,,,-4 (active),-1.21,2.4,-1.15
O=C(Nc1ccccc1)c1nnsc1S(=O)(=O)c1ccc(Cl)cc1,-5.03 (active),0.905,0.759,-1.85,,,,
COc1ccc(-c2csc(-c3cccs3)n2)cc1OC,0.847 (inactive),0.288,-0.331,0.694,,,,
COc1cc(OC)nc(S(C)(=O)=O)n1,0.268 (inactive),-0.196,-0.228,-0.13,,,,
C[C@@H](NC(=O)OC(C)(C)C)c1nnc(S(=O)(=O)Cc2ccccc2)o1,-5.36 (active),0.73,1.44,-2.38,,,,
COCCN(Cc1nc(-c2ccc(C(F)(F)F)cc2)no1)C(C)C,-0.214 (inactive),0.527,-0.267,0.0742,,,,
CCN(CC)c1ccc2oc(=O)c(C)nc2c1,,,,,-4.98 (active),0.102,1.35,-2.69
CCOC(=O)c1cnc2[nH]c3ccccc3n2c1=O,-0.506 (inactive),-0.246,0.0235,-0.197,,,,
O=[N+]([O-])c1cccc(-c2nnc3c4ccccc4c4ccccc4n23)c1,-0.00649 (inactive),0.483,1.22,0.469,,,,
Cc1ccc(OCC(=O)Nc2cccc3c2CCCC3)cc1C,-0.29 (inactive),0.502,-0.193,-0.445,,,,
CCOC(=O)C(=CNc1cccc(C)n1)C(=O)OCC,0.995 (inactive),0.752,-0.214,0.879,,,,
O=C(CCc1nnc(CCCCc2ccccc2)o1)NC(c1cccnc1)C(F)(F)F (stereo unspecified),-0.699 (inactive),1.17,-0.266,-0.517,,,,
C/C(CC(=O)Nc1cccc(C(F)(F)F)c1)=N\NC(=O)C(=O)NCC(C)C,-0.981 (inactive),0.594,-0.237,-0.369,,,,
O=C(COC(=O)c1ccccc1)Nc1cccc(S(=O)(=O)N2CCOCC2)c1,0.599 (inactive),-0.0984,-0.271,0.704,,,,

Structure (SMILES),"z-score (at 20 µM, stronger effect = lower value)",z-score [1],z-score [2],z-score [3],"z-score (at 50 µM, stronger effect = lower value)",z-score [4],z-score [5],z-score [6]
COc1ccc(NC(=O)/C(Cl)=C(/Cl)S(=O)Cc2ccc(C)cc2)cn1 (stereo unspecified),-5.02 (inactive),-1.31,4.96,-1.87,,,,
COc1ccc2c(c1)cc1n2CCN=C1NN,1.67 (inactive),-0.465,-0.0728,0.848,,,,
O=C(c1cccs1)N1CCN(C(=O)N2CCOCC2)CC1,-0.705 (inactive),0.766,-0.299,-0.226,,,,
COc1ccc(Cl)cc1-n1c(C)cc(C(=O)OCC(=O)N2CC(=O)Nc3ccccc32)c1C,-0.945 (inactive),0.925,-0.291,-0.693,,,,
C=CCOC(=O)C1=C[C@@H](c2ccccc2)C[C@@H](OCc2ccc(CO)cc2)O1,-0.243 (inactive),-0.581,-0.228,0.233,,,,
Nc1ccccc1Sc1ccc(C(F)(F)F)cc1[N+](=O)[O-],-0.595 (inactive),0.488,-0.213,-0.319,,,,
COc1ccc(C2/C=C\CN(S(=O)(=O)c3cccs3)CC(=O)N2Cc2ccc(F)cc2)cc1 (stereo unspecified),1.14 (inactive),-0.515,-0.824,0.466,,,,
CN(CCc1ccccn1)C(=O)CCC1CCCN(Cc2ccccc2OC(F)F)C1 (stereo unspecified),-0.0542 (inactive),0.0326,-0.306,0.247,,,,
O=C(Nc1ccccc1)OCc1cc(-c2ccc(Cl)cc2)on1,1.93 (inactive),-1.86,-0.165,1.78,,,,
Cc1cc(=O)oc2c1c(C)nn2-c1ccc(Cl)cc1,-0.357 (inactive),1.43,-0.242,-0.696,,,,
COc1ccc(-c2cc(C(F)(F)F)nc(SCC(=O)Nc3ccc4c(c3)OCO4)n2)cc1OC,-0.345 (inactive),0.664,-0.302,-0.551,,,,
C/C(CC(=O)Nc1cccc(F)c1)=N\NC(=O)C(=O)NC1CCCCC1,-0.0686 (inactive),0.185,-0.304,-0.00364,,,,
O=C1c2cccc3cc(Br)cc(c23)C(=O)N1Nc1ccccc1,0.228 (inactive),0.252,-0.199,0.671,,,,
CCNC(=S)Nc1ccc(OC(F)(F)F)cc1,-0.827 (inactive),0.129,-0.313,0.232,,,,
O=C(Nc1ccc(F)cc1)c1cccnc1N1CCOCC1,,,,,0.0462 (inactive),1.37,-0.00933,0.174
O=C(/C=C/c1cnc2ccccc2n1)NC1CCCCCC1,0.072 (inactive),-0.372,-0.262,-0.0867,,,,
Cc1[nH]c2ccccc2c1C(=O)COC(=O)c1c(-c2ccccc2)noc1C,-0.58 (inactive),0.403,-0.281,-0.747,,,,
Cc1ccc2nc(Nc3ncc4c(n3)CC(C)(C)CC4=O)nc(C)c2c1,0.135 (inactive),0.445,-0.285,-0.00084,,,,
O=C(NNS(=O)(=O)Cc1ccccc1)c1ccc([N+](=O)[O-])cc1,-0.775 (inactive),0.134,-0.751,-0.634,,,,
COc1ccc(-n2cnc3cc(C(=O)NC4CCCC4)ccc32)cc1,0.728 (inactive),-0.477,-0.235,0.5,,,,
CCCc1nc2oc3c(=O)[nH]cnc3c2c2c1COC(C)(C)C2,-0.456 (inactive),0.775,-0.274,-0.288,,,,
COc1ccc(CCc2nnc(CCC(=O)NCc3cnn(-c4ccccc4C)c3)o2)cc1,1.76 (inactive),-1.6,-0.0906,1.43,,,,
